Experimental findings from ChEMBL document CHEMBL4033797, “Discovery of [ cis-3-({(5 R)-5-[(7-Fluoro-1,1-dimethyl-2,3-dihydro-1 H-inden-5-yl)carbamoyl]-2-methoxy-7,8-dihydro-1,6-naphthyridin-6(5 H)-yl}carbonyl)cyclobutyl]acetic Acid (TAK-828F) as a Potent, Selective, and Orally Available Novel Retinoic Acid Receptor-Related Orphan Receptor γt Inverse …” (J Med Chem, 2018) are described below.

Each structure is given as a SMILES string. Activity calls are given as the source filed them. The rule behind the calls is not given here.

Data set [1] can be described thus: Lipophilicity, log D of the compound at pH 7.4. The class given is physicochemical. As to conditions: buffer.
Data set [2] is described as follows: AUC (0 to 8 hrs) in mouse at 1 mg/kg, po administered via cassette dosing. It counts as ADME, organism-based. Details: time < 8 hr, dose 1 mg/kg, route oral. The conditions noted are these: in vivo. In outline: (§1)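 Mice received a single oral 1 mg/kg dose in cassette format. Plasma was sampled over 8 h for Cmax, Tmax, AUC0–8h, MRT and oral bioavailability (F). Values are means of three determinations.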

The nature of data set [3]: Oral bioavailability in mouse at 1 mg/kg administered via cassette dosing. It counts as ADME, organism-based. The conditions noted are these: in vivo. In outline: as §1
Data set [4] has as its system Mus musculus. Kind of data set: In vivo inverse agonist activity at RORgammat in po dosed C57BL/6 mouse assessed as inhibition of IL-23-induced IL-17A cytokine expression. The class given is functional.
Data set [5] concerns the target T1, Nuclear receptor ROR-beta (Homo sapiens, UniProt Q92753).
T1 sequence (Q92753 whole entry): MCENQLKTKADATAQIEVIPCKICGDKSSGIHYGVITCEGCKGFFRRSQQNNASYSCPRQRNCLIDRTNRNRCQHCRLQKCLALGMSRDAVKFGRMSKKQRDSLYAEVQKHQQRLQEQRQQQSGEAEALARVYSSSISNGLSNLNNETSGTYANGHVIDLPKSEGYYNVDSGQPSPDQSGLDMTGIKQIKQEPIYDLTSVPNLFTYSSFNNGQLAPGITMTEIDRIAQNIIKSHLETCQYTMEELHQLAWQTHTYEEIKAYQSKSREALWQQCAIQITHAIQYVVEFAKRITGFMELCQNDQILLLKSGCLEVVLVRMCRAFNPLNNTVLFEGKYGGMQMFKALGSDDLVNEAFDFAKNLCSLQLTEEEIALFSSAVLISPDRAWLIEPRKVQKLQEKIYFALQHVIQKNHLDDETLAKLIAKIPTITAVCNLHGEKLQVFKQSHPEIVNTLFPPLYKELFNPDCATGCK
Kind of data set: Inverse agonist activity at human RORbeta expressed in human Jurkat cells assessed as inhibition of transcriptional activity after 10 mins by human IL-17 ROR response element driven-bright-glo luciferase reporter gene assay. It counts as cell-based. The essentials: (§2)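 Cell-based reporter assay in human Jurkat cells carrying human RORα or RORβ. Inhibition of transcriptional activity was read as luciferase activity and reported as IC50.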

Data set [6] in a line: Cmax in mouse at 1 mg/kg, po administered via cassette dosing. The class given is ADME, organism-based. Details: dose 1 mg/kg, route oral. As to conditions: in vivo. In outline:
as §1

Data set [7] in a line: Tmax in mouse at 1 mg/kg, po administered via cassette dosing. As to conditions: in vivo. It counts as ADME, organism-based. In outline:
as §1

The nature of data set [8]: MRT in mouse at 1 mg/kg, po administered via cassette dosing. It counts as ADME, organism-based. The conditions noted are these: in vivo. The essentials:
as §1

In data set [9] the target is T2, Nuclear receptor ROR-alpha (Homo sapiens, UniProt P35398).
T2 sequence (P35398 whole entry): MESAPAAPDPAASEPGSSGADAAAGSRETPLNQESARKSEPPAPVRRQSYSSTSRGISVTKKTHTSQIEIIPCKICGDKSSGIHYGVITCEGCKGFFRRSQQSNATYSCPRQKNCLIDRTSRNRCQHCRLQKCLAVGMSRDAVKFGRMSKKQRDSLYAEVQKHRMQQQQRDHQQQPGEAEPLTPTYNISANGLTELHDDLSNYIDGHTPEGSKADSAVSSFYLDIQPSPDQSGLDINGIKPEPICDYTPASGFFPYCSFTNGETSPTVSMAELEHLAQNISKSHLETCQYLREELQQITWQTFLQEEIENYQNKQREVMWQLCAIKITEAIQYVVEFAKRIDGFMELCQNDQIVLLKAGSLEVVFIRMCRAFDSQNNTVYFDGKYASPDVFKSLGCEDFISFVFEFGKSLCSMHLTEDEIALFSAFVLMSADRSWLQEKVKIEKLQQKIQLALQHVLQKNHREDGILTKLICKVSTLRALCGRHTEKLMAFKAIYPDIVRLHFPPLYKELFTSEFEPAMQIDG
As to the kind of experiment: Inverse agonist activity at human RORalpha expressed in human Jurkat cells assessed as inhibition of transcriptional activity after 10 mins by human IL-17 ROR response element driven-bright-glo luciferase reporter gene assay. It counts as cell-based. The essentials:
as §2

Data set [10] deals with Mus musculus. Kind of data set: In vivo inverse agonist activity at RORgammat in po dosed C57BL/6 mouse assessed as inhibition of IL-23-induced IL-17A expression administered as bid. The class given is functional, organism-based. In outline: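 Mice were dosed orally twice daily at 0.3, 1 and 3 mg/kg. IL-17A expression induced by IL-23 was then measured, and an effective dose was derived from the dose–response.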

The test system of data set [11] is Mus musculus. As to the kind of experiment: Anti-inflammatory activity against MOG (35 to 55 residues)-induced EAE C57BL/6 mouse model assessed as inhibition of development of clinical symptoms at 1 mg/kg, administered bid via oral gavage measured after 28 days post Mycobacterium tuberculosis H37Ra/ MOG (35 to 55 residues)/pertussis toxin immunization. The conditions noted are these: C57BL/6, po, 672 h. It counts as functional. The essentials: (§3)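 Mice immunized with MOG peptide received oral drug in 0.5% methylcellulose vehicle bid for 28 days. EAE clinical score was recorded from day 0 to day 28, along with cumulative clinical score. Groups were 12 MOG-immunized mice per group plus 4 healthy controls, reported as mean ± S.E. Comparison was against vehicle-treated immunized controls by one-tailed Shirley-Williams test (p<0.025).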

Data set [12] has as its system Mus musculus. As to the kind of experiment: Anti-inflammatory activity against MOG (35 to 55 residues)-induced EAE C57BL/6 mouse model assessed as inhibition of development of clinical symptoms at 3 mg/kg, administered bid via oral gavage measured after 28 days post Mycobacterium tuberculosis H37Ra/ MOG (35 to 55 residues)/pertussis toxin immunization. It counts as functional. The conditions noted are these: C57BL/6, po, 672 h. The essentials: as §3

The test system of data set [13] is Mus musculus. As to the kind of experiment: Anti-inflammatory activity in activated T cell transfer po dosed mouse colitis model. The class given is functional, organism-based.
Data set [14] deals with Mus musculus. Kind of data set: Anti-inflammatory activity against IL-23 induced po dosed mouse psoriasis model. It counts as functional, organism-based.

In the case of `COc1ccc2c(c1)CCN(C(=O)CCCC(=O)O)[C@H]2C(=O)Nc1cc(F)c(C(C)(C)C)c(F)c1`, the logD in data set [1] was found to be 3.77. In data set [2], the area under the curve AUC(0-t) at 8 h came out at 2840 ng·h/mL. In data set [3], the bioavailability came out at 62%.
`COc1ccc2c(n1)CCN(C(=O)[C@H]1C[C@H](C(=O)O)C1)[C@H]2C(=O)Nc1cc(F)c2c(c1)CCC2(C)C` displayed a pH-dependent lipophilicity (logD) in data set [1] of 3.46.
Compound `COc1ccc2c(n1)CCN(C(=O)C[C@H]1C[C@H](C(=O)O)C1)[C@H]2C(=O)Nc1cc(F)c2c(c1)CCC2(C)C` yielded a logD in [1] of 3.49.
Compound `COc1ccc2c(c1)CCN(C(=O)CCCC(=O)O)[C@H]2C(=O)Nc1cc(F)c2c(c1)CCC2(C)C` came in with a logD in [1] of 3.37. Moreover, the AUC(0-t) at 8 h in [2] worked out at 3440 ng·h/mL. Also, the bioavailability in [3] amounted to 91%. In addition, in the data set with Mus musculus [4], the inhibition result was “Dose-dependent effect”.
In [1], `COc1ccc2c(n1)CCN(C(=O)[C@H]1C[C@H](CC(=O)O)C1)[C@H]2C(=O)Nc1cc(F)c2c(c1)CCC2(C)C` had a logD of 3.54.
`COCC(C)(C)c1c(F)cc(NC(=O)[C@H]2c3ccc(OC)cc3CCN2C(=O)CCCC(=O)O)cc1F` gave a logD in data set [1] of 3.16. For the same compound, the area under the curve AUC(0-t) at 8 h in [2] stood at 389 ng·h/mL. Moreover, the bioavailability in [3] is 78%.
Compound `COc1ccc2c(n1)CCN(C(=O)[C@H]1C[C@@H](C(=O)O)C1)[C@H]2C(=O)Nc1cc(F)c2c(c1)CCC2(C)C` came in with a log distribution coefficient (logD) in data set [1] of 3.39.
For the compound `COc1ccc2c(n1)CCN(C(=O)[C@H]1C[C@@H](CC(=O)O)C1)[C@H]2C(=O)Nc1cc(F)c2c(c1)CCC2(C)C`, the IC50 in data set [5] and in data set [9] was at least 30 µM throughout. This compound registered a pH-dependent lipophilicity (logD) in [1] of 3.53. This compound came in with an AUC(0-t) at 8 h in [2] of 10100 ng·h/mL. Further, the highest concentration (Cmax) in data set [6] was 1560 ng/mL. Besides, the Tmax in data set [7] came out at 2.3 h. This compound had a mean residence time (MRT) in data set [8] of 4.1 h. In addition, the inhibition entry in the data set with Mus musculus [10] is “Dose-dependent effect”. Besides, in the data set on Mus musculus [11], the inhibition in vivo at 1 mg/kg amounted to 50%. Besides, the inhibition in vivo at 3 mg/kg with Mus musculus [12] was 44%. Further, the result with Mus musculus [13] and with Mus musculus [14] was Active.
With `COc1ccc2c(c1)CCN(C(=O)CCCC(=O)O)[C@H]2C(=O)Nc1cc(F)c([Si](C)(C)C)c(F)c1`, the logD in data set [1] was 3.96. Besides, the inhibition result with Mus musculus [4] is “Dose-dependent effect”. In addition, in the data set with Mus musculus [4] (C57BL/6, po), the ED80 worked out at 7.6 mg/kg.
`COc1ccc2c(n1)CCN(C(=O)C1CN(CC(=O)O)C1)[C@H]2C(=O)Nc1cc(F)c2c(c1)CCC2(C)C`: the logD in data set [1] is 3.39.
`COc1ccc2c(n1)CCN(C(=O)CCCC(=O)O)[C@H]2C(=O)Nc1cc(F)c([Si](C)(C)C)c(F)c1`: the pH-dependent lipophilicity (logD) in data set [1] worked out at 4.04. In addition, in [2], the exposure AUC(0-t) at 8 h is 2880 ng·h/mL. The bioavailability in data set [3] came out at 51%.
`COc1ccc2c(n1)CCN(C(=O)N1CC(CC(=O)O)C1)[C@H]2C(=O)Nc1cc(F)c2c(c1)CCC2(C)C` yielded a logD in data set [1] of 3.42.
In data set [1], `COc1ccc2c(n1)CCN(C(=O)CCCC(=O)O)[C@H]2C(=O)Nc1cc(F)c2c(c1)CCC2(C)C` displayed a pH-dependent lipophilicity (logD) of 3.39. Besides, the AUC(0-t) at 8 h in data set [2] was determined as 2620 ng·h/mL. The compound further yielded a bioavailability in data set [3] of 58%. Also, the inhibition entry in the data set with Mus musculus [4] is “Dose-dependent effect”.
With `COc1ccc2c(n1)CCN(C(=O)C[C@H]1C[C@@H](C(=O)O)C1)[C@H]2C(=O)Nc1cc(F)c2c(c1)CCC2(C)C`, the log distribution coefficient (logD) in data set [1] came to 3.51.
